Test results: ChEMBL document CHEMBL4024789, “Neutral Porphyrin Derivative Exerts Anticancer Activity by Targeting Cellular Topoisomerase I (Top1) and Promotes Apoptotic Cell Death without Stabilizing Top1-DNA Cleavage Complexes” (J Med Chem, 2018)
Calls of active or inactive are those of the source. The calls are words filed in the database; no cut-off is given here.

How the values were obtained:
DNA topoisomerase 1 [1] = target: T1, DNA topoisomerase 1 (Homo sapiens, UniProt P11387); assay: Inhibition of recombinant human topoisomerase-1 expressed in baculovirus infected sf9 cells using supercoiled pBS SK(+) DNA as substrate after 15 mins by ethidium bromide staining based agarose gel electrophoresis method
T1 sequence (P11387 whole entry): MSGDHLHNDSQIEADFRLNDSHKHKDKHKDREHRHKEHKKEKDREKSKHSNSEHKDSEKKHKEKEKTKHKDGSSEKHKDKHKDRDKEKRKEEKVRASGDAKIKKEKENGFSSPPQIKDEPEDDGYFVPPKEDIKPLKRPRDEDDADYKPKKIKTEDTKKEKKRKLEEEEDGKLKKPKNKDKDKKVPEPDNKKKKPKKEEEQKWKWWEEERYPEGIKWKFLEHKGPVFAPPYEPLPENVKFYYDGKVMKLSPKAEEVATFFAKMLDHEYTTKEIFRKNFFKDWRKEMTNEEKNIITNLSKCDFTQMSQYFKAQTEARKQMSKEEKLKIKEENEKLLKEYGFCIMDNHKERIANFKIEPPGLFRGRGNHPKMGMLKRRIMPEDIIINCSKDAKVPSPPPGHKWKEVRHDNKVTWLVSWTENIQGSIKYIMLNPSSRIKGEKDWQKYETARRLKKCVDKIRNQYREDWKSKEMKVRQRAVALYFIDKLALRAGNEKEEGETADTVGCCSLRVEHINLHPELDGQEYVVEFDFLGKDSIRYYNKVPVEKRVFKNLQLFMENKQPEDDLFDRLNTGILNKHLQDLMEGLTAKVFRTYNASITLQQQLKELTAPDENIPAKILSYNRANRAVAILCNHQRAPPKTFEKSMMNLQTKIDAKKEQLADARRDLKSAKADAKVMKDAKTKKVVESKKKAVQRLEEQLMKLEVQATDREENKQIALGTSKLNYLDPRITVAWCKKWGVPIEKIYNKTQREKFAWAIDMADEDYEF
Procedure, shortened: (§1)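 Relaxation assay: 90 fmol supercoiled pBS (SK+) DNA with 30 fmol recombinant Top1 (Sf-9/baculovirus). Compound either preincubated with Top1 for 5 min before DNA addition, or added simultaneously with DNA; then 37 °C for 15 min. Vehicle 2% DMSO. Read on 1% agarose gel. EC50 from mean ± SD of three experiments.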

DNA topoisomerase 1 [2] = target: T1, DNA topoisomerase 1; assay: Inhibition of recombinant human topoisomerase-1 expressed in baculovirus infected sf9 cells using supercoiled pBS SK(+) DNA as substrate preincubated for 5 mins followed by substrate addition measured after 15 mins by ethidium bromide staining based agarose gel electrophoresis method; procedure, shortened: as §1
Bacteria [3] = assay: Induction of relaxed pBluescript SK(+) DNA intercalation (unknown origin) assessed as negative supercoiling at 300 uM after 15 mins by agarose gel electrophoresis method
Procedure, shortened: (§2)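 Top1 unwinding assay: excess Top1 first relaxes 50 fmol supercoiled pBS (SK+) DNA, then the relaxed DNA is incubated with compound at 50, 100 or 300 μM (m-AMSA and etoposide as references). Negative supercoiling read on agarose gel.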

Bacteria [4] = assay: Induction of relaxed pBluescript SK(+) DNA intercalation (unknown origin) assessed as negative supercoiling at 50 uM after 15 mins by agarose gel electrophoresis method; procedure, shortened: as §2

SMILES	EC50 (DNA topoisomerase 1 [1])	EC50 (DNA topoisomerase 1 [2])	Activity (Bacteria [3])	Activity (Bacteria [4])
C1=Cc2nc1c(-c1ccccc1)c1ccc([nH]1)c(-c1ccccc1)c1nc(c(-c3ccccc3)c3ccc([nH]3)c2-c2ccccc2)C=C1	> 50 µM	> 50 µM	–	–
COc1cc([C@@H]2c3cc4c(cc3[C@@H](O[C@@H]3O[C@@H]5CO[C@@H](C)O[C@H]5[C@H](O)[C@H]3O)[C@H]3COC(=O)[C@H]23)OCO4)cc(OC)c1O	–	–	inactive	–
Nc1ccc(-c2ccc(-c3c4nc(c(-c5ccc(-c6ccc(N)cc6)cc5)c5ccc([nH]5)c(-c5ccncc5)c5nc(c(-c6ccncc6)c6ccc3[nH]6)C=C5)C=C4)cc2)cc1	82.8 µM	63.4 µM	–	–
O=C(O)c1ccc(-c2c3nc(c(-c4ccc(C(=O)O)cc4)c4ccc([nH]4)c(-c4ccc(C(=O)O)cc4)c4nc(c(-c5ccc(C(=O)O)cc5)c5ccc2[nH]5)C=C4)C=C3)cc1	2.02 µM	0.563 µM	–	–
COc1cc(NS(C)(=O)=O)ccc1Nc1c2ccccc2nc2ccccc12	–	–	–	Active
CN(C)c1ccc(-c2c3nc(c(-c4ccc(N(C)C)cc4)c4ccc([nH]4)c(-c4ccc(N(C)C)cc4)c4nc(c(-c5ccc(C(=O)O)cc5)c5ccc2[nH]5)C=C4)C=C3)cc1	1.97 µM	1.23 µM	–	–
C1=Cc2nc1c(-c1ccncc1)c1ccc([nH]1)c(-c1ccncc1)c1nc(c(-c3ccncc3)c3ccc([nH]3)c2-c2ccncc2)C=C1	> 50 µM	> 50 µM	–	–
Brc1ccc(-c2c3nc(c(-c4ccc(-c5ccncc5)cc4)c4ccc([nH]4)c(-c4ccc(Br)cc4)c4nc(c(-c5ccc(-c6ccncc6)cc5)c5ccc2[nH]5)C=C4)C=C3)cc1	> 50 µM	> 50 µM	–	–
Brc1ccc(-c2c3nc(c(-c4ccc(Br)cc4)c4ccc([nH]4)c(-c4ccncc4)c4nc(c(-c5ccncc5)c5ccc2[nH]5)C=C4)C=C3)cc1	> 50 µM	> 50 µM	–	–
Brc1ccc(-c2c3nc(c(-c4ccncc4)c4ccc([nH]4)c(-c4ccc(Br)cc4)c4nc(c(-c5ccncc5)c5ccc2[nH]5)C=C4)C=C3)cc1	> 50 µM	> 50 µM	–	–
Brc1ccc(-c2c3nc(c(-c4ccncc4)c4ccc([nH]4)c(-c4ccncc4)c4nc(c(-c5ccncc5)c5ccc2[nH]5)C=C4)C=C3)cc1	> 50 µM	> 50 µM	–	–
